Measurements from ChEMBL document CHEMBL4732118, “Discovery of indazole-pyridinone derivatives as a novel class of potent and selective MNK1/2 kinase inhibitors that protecting against endotoxin-induced septic shock” (Eur J Med Chem, 2021).
≈ marks a conversion by molar mass, not a printed value.

Columns and labels:
[1] = AUC (0 to infinity) in CD-1 mouse at 2 mg/kg, iv by LC-MS analysis; format: ADME, organism-based; parameters: route intravenous, time infinity, dose 2 mg/kg; settings: in vivo
How it was run: (§1)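 Female CD-1 mice, 5 weeks old, 3 per time point. Dosed at 10 µl/g, DMSO solution diluted in Captisol, p.o. 5 mg/kg or i.v. 2 mg/kg. Sacrifice at 5, 15, 30 min and 1, 2, 4, 7, 24 h. Plasma acetonitrile-precipitated, quantified by LC-MS/MS (C18, positive H-ESI, SRM) against a calibration curve in blank mouse plasma.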

[2] = Kinetic solubility of compound in water at 500 uM measured after […] by UV-VIS absorption spectrophotometry; format: physicochemical; settings: time 1.5 hrs, read-out: Kinetic_solubility
[3] = AUC (0 to t) in CD-1 mouse at 5 mg/kg, po by LC-MS analysis; format: ADME, organism-based; parameters: dose 5 mg/kg; settings: in vivo; how it was run: as §1
[4] = AUC (0 to t) in CD-1 mouse at 2 mg/kg, iv by LC-MS analysis; format: ADME, organism-based; parameters: dose 2 mg/kg; settings: in vivo; how it was run: as §1
[5] = Kinetic solubility of compound in pH 7.4 Soerensen's buffer at 500 uM measured after […] by UV-VIS absorption spectrophotometry; format: physicochemical; settings: time 1.5 hrs, read-out: Kinetic_solubility
[6] = Tmax in CD-1 mouse at 5 mg/kg, po by LC-MS analysis; format: ADME, organism-based; settings: in vivo
How it was run: (§2)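 Female CD-1 mice, 5 weeks old, 3 animals per time point. Compound dissolved in DMSO, diluted in Captisol, given p.o. at 5 mg/kg or i.v. at 2 mg/kg. Animals sacrificed at 5, 15 and 30 min and 1, 2, 4, 7 and 24 h. Plasma precipitated with cold acetonitrile and quantified by LC-MS/MS (SRM, positive H-ESI) against a blank mouse plasma calibration curve.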

[7] = Cmax in CD-1 mouse at 2 mg/kg, iv by LC-MS analysis; format: ADME, organism-based; parameters: route intravenous, dose 2 mg/kg; settings: in vivo; how it was run: as §1
[8] = Tmax in CD-1 mouse at 2 mg/kg, iv by LC-MS analysis; format: ADME, organism-based; settings: in vivo; how it was run: as §2
[9] = Oral bioavailability in CD-1 mouse at 5 mg/kg by LC-MS analysis; format: ADME, organism-based; settings: in vivo; how it was run: as §2
[10] = Cmax in CD-1 mouse at 5 mg/kg, po by LC-MS analysis; format: ADME, organism-based; parameters: route oral, dose 5 mg/kg; settings: in vivo; how it was run: as §1
[11] = AUC (0 to infinity) in CD-1 mouse at 5 mg/kg, po by LC-MS analysis; format: ADME, organism-based; parameters: time infinity, route oral, dose 5 mg/kg; settings: in vivo; how it was run: as §1

Row | AUC [1] [ng·h/mL] | solubility kinetic at […], 500 µM [2] [µM] | AUCt [3] [ng·h/mL] | AUCt [4] [ng·h/mL] | solubility kinetic at […], 500 µM [5] [µM] | Tmax [6] [min] | Cmax [7] [ng/mL] | Tmax [8] [min] | bioavailability [9] [%] | Cmax [10] [ng/mL] | AUC [11] [ng·h/mL] | SMILES
1 | 677 | > 500 | 517 | 629 | 466 (≈ 156 µg/mL) | 15 | 1670 | 4.8 | 33 | 335 | 674 | Nc1n[nH]c2cc(-c3ccc(=O)n(Cc4ccccc4F)c3)ccc12
2 | 855 | 275 (≈ 96.5 µg/mL) | 2150 | 834 | 172 (≈ 60.3 µg/mL) | 15 | 1490 | 4.8 | 100 | 1050 | 2410 | Nc1n[nH]c2cc(-c3ccc(=O)n(Cc4cccc(Cl)c4)c3)ccc12
